From ChEMBL document CHEMBL1147686, “Non-peptide calcitonin gene-related peptide receptor antagonists from a benzodiazepinone lead” (Bioorg Med Chem Lett, 2006)

Columns and labels:
[1] = biological target: T1, Calcitonin-gene-related peptide receptor, CALCRL/RAMP1 (Homo sapiens, UniProt O60894+Q16602); test: Displacement of [125I]CGRP from human cloned CLR/RAMP1 receptor expressed in E10 cells; type: cell-based
[2] = biological target: T1, Calcitonin-gene-related peptide receptor, CALCRL/RAMP1; test: Antagonist activity at human cloned CLR/RAMP1 receptor expressed in E10 cells measured as inhibition of CGRP-mediated cAMP production; type: functional, cell-based
Summary of the method: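 Whole E10 cells stably expressing cloned human CLR/RAMP1; antagonist tested against CGRP-stimulated cAMP production, IC50 from inhibition of the cAMP response.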

[3] = biological target: T1, Calcitonin-gene-related peptide receptor, CALCRL/RAMP1; test: Antagonist activity at human cloned CLR/RAMP1 receptor expressed in E10 cells measured as inhibition of CGRP-mediated cAMP production at 17 uM; type: functional, cell-based
[4] = biological target: Calcitonin-gene-related peptide receptor; CALCRL/RAMP1 (Rattus norvegicus) (UniProt Q63118+Q9JJ74); test: Displacement of [125I]CGRP from rat CLR/RAMP1 receptor at 100 uM; type: protein-complex assay
[5] = Cmax in rat; type: ADME, organism-based; settings: in vivo
[6] = Half life in iv dosed rat; type: ADME, organism-based; settings: in vivo
Summary of the method: (§1)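 Rats received compound intravenously; plasma half-life and clearance derived from the iv profile.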

[7] = Oral bioavailability in rat; type: ADME, organism-based; settings: in vivo
[8] = Clearance in iv dosed rat; type: ADME, organism-based; settings: in vivo; summary of the method: as §1
[9] = biological target: T1, Calcitonin-gene-related peptide receptor, CALCRL/RAMP1; test: Displacement of [125I]CGRP from human cloned CLR/RAMP1 receptor expressed in SK-N-MC cells at 100 uM; type: cell-based

T1 sequence (O60894 whole entry): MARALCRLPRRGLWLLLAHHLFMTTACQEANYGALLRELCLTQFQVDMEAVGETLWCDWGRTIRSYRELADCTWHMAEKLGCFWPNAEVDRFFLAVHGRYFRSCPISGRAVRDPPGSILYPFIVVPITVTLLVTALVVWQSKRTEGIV
T1 sequence (Q16602 whole entry): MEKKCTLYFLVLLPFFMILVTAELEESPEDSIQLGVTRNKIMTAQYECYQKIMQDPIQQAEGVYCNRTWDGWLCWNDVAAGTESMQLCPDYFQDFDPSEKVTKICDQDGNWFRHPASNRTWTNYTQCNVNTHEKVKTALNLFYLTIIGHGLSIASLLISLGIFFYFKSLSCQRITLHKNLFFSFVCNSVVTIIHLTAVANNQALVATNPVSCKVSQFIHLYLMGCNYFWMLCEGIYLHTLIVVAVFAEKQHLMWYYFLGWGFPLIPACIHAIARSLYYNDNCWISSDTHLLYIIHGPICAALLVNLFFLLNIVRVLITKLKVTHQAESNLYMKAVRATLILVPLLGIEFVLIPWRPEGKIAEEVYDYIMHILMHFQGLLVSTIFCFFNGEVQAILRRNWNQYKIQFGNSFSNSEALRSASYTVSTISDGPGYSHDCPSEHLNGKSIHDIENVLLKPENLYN

Row | SMILES | Ki [1] [nM] | IC50 [2] [nM] | other results
1 | O=C(N[C@@H]1N=C(c2ccccc2)c2ccccc2N(CC(F)(F)F)C1=O)N1CCC(n2c(=O)[nH]c3ccccc32)CC1 | 2370 | 1580 | –
2 | O=C(N[C@@H]1N=C(c2ccccc2)c2ccccc2N(CC(F)(F)F)C1=O)N1CCC(N2CCc3ccccc3NC2=O)CC1 | 61 | 43 | –
3 | CN1C(=O)[C@H](NC(=O)N2CCC(N3Cc4ccccc4NC3=O)CC2)N=C(c2ccccc2)c2ccccc21 | 2200 | 3640 | –
4 | CN1C(=O)[C@H](NC(=O)Nc2ccc3c(c2)CCC2(C3)NC(=O)NC2=O)N=C(c2ccccc2)c2ccccc21 (some centres not stated) | 4250 | – | inhibition [3]: 57%
5 | O=C(N[C@@H]1N=C(c2ccccc2)c2ccccc2N(CC(F)(F)F)C1=O)N1CCC(N2Cc3ccccc3NC2=O)CC1 | 44 | 38 | inhibition [4]: 35%; Kb [2]: 77 nM; Kb ([2]; read-out: pA2 (converted)): 79.4 nM; Cmax [5]: 240 nM; half-life [6]: 1.7 h; bioavailability [7]: 10%; clearance [8]: 20 mL/min/kg
6 | CC(C)N1C(=O)C(NC(=O)N2CCC(N3Cc4ccccc4NC3=O)CC2)N=C(c2ccccc2)c2ccccc21 (racemic) | 1060 | 1810 | –
7 | O=C(N[C@H](Cc1cc(Br)c(O)c(Br)c1)C(=O)N1CCN(c2ccccc2)CC1)N1CCC(n2c(O)nc3ccccc32)CC1 | 83 | 75 | –
8 | CN1C(=O)[C@@H](NC(=O)N2CCC(N3Cc4ccccc4NC3=O)CC2)N=C(c2ccccc2)c2ccccc21 | 8400 | 4450 | –
9 | CCN1C(=O)[C@H](NC(=O)N2CCC(N3Cc4ccccc4NC3=O)CC2)N=C(c2ccccc2)c2ccccc21 | 897 | 990 | –
10 | CC(C)N1C(=O)C(NC(=O)N2CCC(N3Cc4ccccc4N(C)C3=O)CC2)N=C(c2ccccc2)c2ccccc21 (racemic) | – | – | inhibition [9]: 33%
11 | CN1C(=O)C(NC(=O)N2CCC(n3c(=O)[nH]c4ccccc43)CC2)N=C(c2ccccc2)c2ccccc21 (racemic) | > 13000 | – | –
